From ChEMBL document CHEMBL1153005, “Synthesis and biological evaluation of curcumin-like diarylpentanoid analogues for anti-inflammatory, antioxidant and anti-tyrosinase activities” (Eur J Med Chem, 2009)

Tests used:
RAW264.7 [1] = assay: Antiinflammatory activity in mouse RAW264.7 cells assessed as inhibition of IFN-gamma/LPS-stimulated nitric oxide production after 17 to 20 hrs by Griess assay; assay type: functional, cell-based
How it was run: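 RAW 264.7 cells were grown in DMEM with 10% FBS and 1% penicillin/streptomycin (5% CO₂, 37 °C). At 80–90% confluency they were scraped and seeded at 5 × 10⁴ cells/well. Nitrite was measured by Griess assay, and % NO inhibition was taken relative to the IFN-γ/LPS control. Results are the mean ± S.E.M. of three experiments; IC₅₀ values were computed from these.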

Tyrosinase = target: T1, Tyrosinase (Homo sapiens, UniProt P14679); assay: Inhibition of tyrosinase
T1 sequence (P14679 whole entry): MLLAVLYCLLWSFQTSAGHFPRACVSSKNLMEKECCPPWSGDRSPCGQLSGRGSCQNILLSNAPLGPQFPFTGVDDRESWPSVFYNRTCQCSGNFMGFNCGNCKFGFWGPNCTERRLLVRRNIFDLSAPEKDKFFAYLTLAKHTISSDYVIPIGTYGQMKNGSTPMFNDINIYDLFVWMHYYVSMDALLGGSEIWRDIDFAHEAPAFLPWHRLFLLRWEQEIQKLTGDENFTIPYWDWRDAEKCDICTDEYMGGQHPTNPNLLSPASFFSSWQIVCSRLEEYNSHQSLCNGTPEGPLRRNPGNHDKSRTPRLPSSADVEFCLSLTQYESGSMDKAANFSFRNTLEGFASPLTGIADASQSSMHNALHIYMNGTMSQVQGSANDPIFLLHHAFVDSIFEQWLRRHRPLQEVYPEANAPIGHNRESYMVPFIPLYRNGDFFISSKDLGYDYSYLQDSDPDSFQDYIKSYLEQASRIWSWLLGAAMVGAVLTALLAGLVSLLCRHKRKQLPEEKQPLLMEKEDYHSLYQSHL

[2] = tested on: Radical scavenging activity; assay: Antioxidant activity assessed as DPPH free radical scavenging activity after 30 mins; assay type: functional
How it was run: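 Compound stocks were made in 100% DMSO and serially diluted from 7.81 to 500. DPPH (1 mg/ml in methanol) was added, and plates were shaken gently and kept in the dark for 30 min. Absorbance was read at 517 nm, and % scavenging was calculated versus the control. Results are the mean ± S.E.M. of three runs; IC₅₀ values were calculated.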

[3] = Antioxidant activity assessed as nitric oxide scavenging activity after 60 min by Griess assay; assay type: functional
How it was run: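 Sodium nitroprusside (10 mM) was incubated alone or with test compounds (7.81–500) for 60 min under light exposure. Nitrite in the mixture was measured by Griess assay, and % NO scavenging was calculated from OD versus the control. Results are the mean ± S.E.M. of three runs; IC₅₀ values were calculated.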

[4] = Cytotoxicity against HEMn cells; assay type: cell-based; details: human
RAW264.7 [5] = assay: Cytotoxicity against IFN-gamma/LPS-stimulated mouse RAW264.7 cells assessed as cell viability at 50 uM after 17 to 20 hrs by MTT assay; assay type: cell-based; details: raw264.7, 50 µM
How it was run: (§1)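 RAW 264.7 cells were cultured and seeded as for the NO assay. In the MTT read-out, cells were incubated for 4 h at 37 °C under 5% CO₂. Formazan was dissolved in DMSO and absorbance read at 570 nm. Viability (%) = OD sample / OD control × 100. Results are the mean ± S.E.M. of three experiments.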

RAW264.7 [6] = assay: Cytotoxicity against IFN-gamma/LPS-stimulated mouse RAW264.7 cells assessed as cell viability at 25 uM after 17 to 20 hrs by MTT assay; assay type: cell-based; details: raw264.7, 25 µM; how it was run: as §1
[7] = Mus musculus, RAW264.7, read-out: IC50

**Q.** Which results are given for `COc1cc(/C=C/C(=O)CC(=O)/C=C/c2ccc(O)c(OC)c2)ccc1O` [CURCUMIN]?
**A.** IC50 (RAW264.7 [1]; [7]): 20.4 µM; IC50 (Tyrosinase): Not Active; IC50 ([2]; read-out: IC50): 110 µM; IC50 ([3]; read-out: IC50): > 500 µM

**Q.** Which results are given for `O=C(/C=C/c1ccc(O)cc1)/C=C/c1ccc(O)cc1`?
**A.** IC50 (RAW264.7 [1]; raw264.7): Not Active; IC50 (Tyrosinase; read-out: IC50): 79 µM; IC50 ([2]; read-out: IC50): > 500 µM; IC50 ([3]; read-out: IC50): > 500 µM; Activity [4]: Toxic

**Q.** For `COc1cc(/C=C/C(=O)/C=C/c2ccc(O)c(OC)c2)ccc1O`, which IC50 (RAW264.7 [1]; raw264.7) is on record?
**A.** Its IC50 is “Not Active”.

**Q.** What about the IC50 (Tyrosinase; read-out: IC50) of the same molecule?
**A.** Its IC50 is over 250 µM.

**Q.** And the IC50 ([2]; read-out: IC50)?
**A.** The IC50 was 257 µM.

**Q.** What about the IC50 ([3]; read-out: IC50) of the same molecule?
**A.** Its IC50 is over 500 µM.

**Q.** With `O=C(/C=C/c1ccc(F)cc1)/C=C/c1ccc(F)cc1` as the molecule, how does the IC50 (RAW264.7 [1]; raw264.7) read?
**A.** The IC50 was “Not Active”.

**Q.** What about the IC50 (Tyrosinase; read-out: IC50) of the same molecule?
**A.** The IC50 was over 250 µM.

**Q.** What about the IC50 [2] of the same molecule?
**A.** Its IC50 is “Not Active”.

**Q.** What about the IC50 [3] of the same molecule?
**A.** The IC50 was “Not Active”.

**Q.** What does the source list for `O=c1c(O)c(-c2ccc(O)c(O)c2)oc2cc(O)cc(O)c12` [QUERCETIN]?
**A.** IC50 ([2]; read-out: IC50): 41.8 µM; IC50 [3]: Not Active

**Q.** For `CC1(C)N([O])C(c2ccccc2)=[N+]([O-])C1(C)C`, which IC50 ([3]; read-out: IC50) is on record?
**A.** The IC50 was 0.57 µM.

**Q.** With `COC(=O)[C@@H](N)CCCNC(=N)N[N+](=O)[O-]` [L-NAME] as the molecule, how does the IC50 (RAW264.7 [1]; [7]) read?
**A.** Its IC50 is 27.1 µM.

**Q.** Which results are given for `COc1ccc(OC)c(/C=C/C(=O)/C=C/c2cc(OC)ccc2OC)c1`?
**A.** IC50 (RAW264.7 [1]; [7]): 13.6 µM; IC50 (Tyrosinase): Not Active; Activity (RAW264.7 [5]): Toxic; IC50 [2]: Not Active; IC50 [3]: Not Active

**Q.** With `COc1ccc(/C=C/C(=O)/C=C/c2ccc(OC)cc2F)c(F)c1` as the molecule, how does the IC50 (RAW264.7 [1]; [7]) read?
**A.** Its IC50 is 33.1 µM.

**Q.** What about the IC50 (Tyrosinase; read-out: IC50) of the same molecule?
**A.** Its IC50 is over 250 µM.

**Q.** What about the IC50 [2] of the same molecule?
**A.** Its IC50 is “Not Active”.

**Q.** And the IC50 [3]?
**A.** The IC50 was “Not Active”.

**Q.** For `O=C(/C=C/c1ccccc1O)/C=C/c1ccccc1O`, which Activity (RAW264.7 [6]) is on record?
**A.** The Activity was “Toxic”.

**Q.** And the IC50 (RAW264.7 [1]; [7])?
**A.** The IC50 was 10.2 µM.

**Q.** And the IC50 (Tyrosinase)?
**A.** Its IC50 is “Not Active”.

**Q.** And the Activity (RAW264.7 [5])?
**A.** Its Activity is “Toxic”.

**Q.** And the IC50 ([2]; read-out: IC50)?
**A.** Its IC50 is over 500 µM.

**Q.** What about the IC50 ([3]; read-out: IC50) of the same molecule?
**A.** The IC50 was over 500 µM.
